Shown are actives, neighbours in structure and some others; about 3.1% of the full set was active somewhere.
NadD block: inhibitors of S. aureus NadD, primary screen, biochemical, colorimetric, uHTS. AID 602399, 2012. purified NadD enzyme, colorimetric absorbance read-out. 360,000 compounds, 0.78% hits. inhibition, % at 20 µM; in the data active = inhibition above about 26%
Myeloid diff 2: induction of myeloid progenitor differentiation, primary screen, cell-based, flow cytometry, MLPCN library. 360,000 compounds, 1% hits. ER-HoxA9 myeloid progenitors, lysozyme-GFP differentiation. calls only at 10 µM;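 active = normalized GFP-positive differentiation at or above the plate's own cutoff, the solvent-only control mean plus 3 SD; inconclusive = no clear call, values can overlap the other calls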;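 note: cells exposed to compound for four days before flow analysis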
PP1 counter: PP1-alpha phosphatase inhibitors, primary screen, counter-screen for PP5 inhibitor project, biochemical, fluorescence, OMFP substrate, single point; AID 2235, 2010; 320,000 compounds, 0.9% hits; purified PP1alpha; inhibition, % at 6.7 µM;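 active = inhibition above the mean inhibition of all tested compounds plus 3 SD, computed separately for each screening campaign, cut at about 15% in these data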
Fh CTSL1 inh: Fasciola hepatica cathepsin L1 inhibitors, primary screen, counter-screen for PFM18AAP inhibitor project, biochemical, QFRET, fluorogenic peptide substrate. inhibition, % at 5.96 µM. recombinant F. hepatica cathepsin L1, Z-Leu-Arg-MCA fluorescence. 300,000 compounds, 0.49% hits;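 active = inhibition above the mean of all tested compounds plus 3 SD, set per screening campaign, cut at about 17% in these data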;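 note: 0% = plate median of test compound wells and 100% = 1 µM Z-Phe-Ala-diazomethylketone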
PP5 inh: PP5 phosphatase inhibitors, primary screen, biochemical, fluorescence. purified PP5c, OMFP substrate fluorescence. inhibition, % at 6.7 µM. 320,000 compounds, 0.18% hits. AID 1987, 2009;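 active = inhibition above the campaign's mean inhibition across all tested compounds plus 3 SD, cut at about 9.5% in these data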;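 note: 0% = DMSO only and 100% = 100 µM cantharidin control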
Target sequence (P53041 whole entry, looked up): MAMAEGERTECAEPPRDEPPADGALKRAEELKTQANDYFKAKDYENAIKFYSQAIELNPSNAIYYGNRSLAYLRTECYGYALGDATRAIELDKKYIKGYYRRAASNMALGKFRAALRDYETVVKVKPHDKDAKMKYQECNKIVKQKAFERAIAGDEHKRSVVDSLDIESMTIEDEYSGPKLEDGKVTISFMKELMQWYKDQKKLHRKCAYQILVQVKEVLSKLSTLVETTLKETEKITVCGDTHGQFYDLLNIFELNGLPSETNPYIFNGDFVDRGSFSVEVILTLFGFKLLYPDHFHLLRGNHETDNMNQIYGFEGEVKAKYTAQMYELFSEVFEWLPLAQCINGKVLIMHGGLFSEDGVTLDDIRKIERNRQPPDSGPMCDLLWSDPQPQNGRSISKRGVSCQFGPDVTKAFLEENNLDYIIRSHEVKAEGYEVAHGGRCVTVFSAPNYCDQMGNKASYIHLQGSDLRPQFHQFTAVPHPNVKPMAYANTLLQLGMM
core dimer inh: inhibitors of HCV core protein dimerization, primary screen, biochemical, TR-FRET, high-throughput | TR-FRET GST/Flag-core106 dimerization, 1536-well | inhibition, % at 5 µM | 300,000 compounds, 0.33% hits | AID 1899, 2009;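 active = inhibition above the mean of all tested compounds plus 3 SD, set per screening campaign, cut at about 45% in these data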
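System: GST/Flag-tagged HCV core106 proteins. Incubation: compound-protein-antibody incubation 4 h at 22.5 °C. Technique: HTRF with 340 nm excitation, 617/671 nm emission. Medium: KF-containing HEPES buffer, pH 7.45, DTT, CHAPS, BSA. Read-out: inhibition (%) from 671 over 617 nm ratio. Also added: Eu(K)-anti-GST 90 ng/mL plus XL665-anti-Flag 1 µg/mL.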
NadD conf: inhibitors of S. aureus NadD, confirmation, biochemical, colorimetric, single concentration | shares compounds with NadD block | purified S. aureus NadD, colorimetric enzyme assay | inhibition, % at 20 µM | 2,000 compounds, 13% hits | AID 624309, 2012; in the data active = inhibition mostly above about 42%, no sharp cut-off; inactive = mostly below about 42%
* = called active by the depositor.

`O=CNn1cnc2c(oc3nc(-c4ccccc4)cc(-c4ccco4)c32)c1=O` gave NadD block 36*, Myeloid diff 2 inactive, PP1 counter -1, Fh CTSL1 inh 0, PP5 inh -2, core dimer inh 8 and NadD conf 5.
Screening COc1ccc(C2CC(c3ccccc3)=NN2C(=O)CN2N=NC3C(=O)N(c4cccc(F)c4)C(=O)C32)cc1 (stereo not drawn) returned NadD block 40*, Myeloid diff 2 inactive, PP1 counter 17*, Fh CTSL1 inh -2, PP5 inh 2, core dimer inh 40 and NadD conf 8.
COc1ccc(/C=C/C(=O)NC(=S)Nc2ccc(S(=O)(=O)Nc3cc(OC)ncn3)cc2)cc1 was read as NadD block 54*, Myeloid diff 2 inactive and NadD conf 35.
`C/C(=N\Nc1nc(N)cc(Cl)n1)c1cccc([N+](=O)[O-])c1` gave NadD block -4, Myeloid diff 2 inactive, PP1 counter -2, Fh CTSL1 inh 1, PP5 inh 0 and core dimer inh 4.
`c1cc(CCCc2ccncc2)ccn1` gave NadD block -3, Myeloid diff 2 inactive, PP1 counter -3 and PP5 inh 1.
For O=c1[nH]c2cc([N+](=O)[O-])ccc2c2cc(Br)ccc12 the results were NadD block 38*, Myeloid diff 2 inactive and NadD conf 11.
For N#C/C(=C/c1ccc([N+](=O)[O-])cc1)C(N)=O the results were NadD block 6, Myeloid diff 2 inactive, PP1 counter -4, Fh CTSL1 inh 6, PP5 inh 1 and core dimer inh -6.
`CSc1ccc(NC(=O)CSc2nc3[nH]c(=O)cc(O)c3s2)cc1` gave NadD block 54*, Myeloid diff 2 inactive, PP1 counter 8, PP5 inh 2 and NadD conf 28.
For N#C/C(=C(/O)CN1CCN(c2ccccc2F)CC1)c1nc(-c2ccccc2)cs1 the results were NadD block 31*, Myeloid diff 2 inactive, PP1 counter -1, Fh CTSL1 inh -2, PP5 inh -1, core dimer inh -10 and NadD conf 25.
Screening CCN1C(C)=CC(=O)[C@@H](O)[C@H]1c1ccccc1Br returned NadD block 7 and Myeloid diff 2 inactive.
Cc1nc(-c2ccc3c(c2)CCC(=O)N3)cs1 was read as NadD block 2, Myeloid diff 2 inactive, PP1 counter -3, Fh CTSL1 inh 1, PP5 inh 2 and core dimer inh -2.
`N#Cc1ccc2sn(-c3ccccc3)c(=O)c2c1` gave NadD block 10 and Myeloid diff 2 inactive.
Screening Cc1c(-c2cccc(Cl)c2)nc2ccccc2c1C(=O)OC/C(O)=C(\C#N)c1nc2ccccc2[nH]1 returned NadD block 70*, Myeloid diff 2 inactive, PP1 counter -1, Fh CTSL1 inh -2, PP5 inh 1, core dimer inh 15 and NadD conf -1.
`C[C@H](CO)N1C[C@H](C)[C@@H](CN(C)S(=O)(=O)c2cccs2)Oc2ccc(NC(=O)Cn3cnnn3)cc2C1=O` gave NadD block 1 and Myeloid diff 2 inactive.
`COc1ccc(-c2ccc(-c3nc4c(c(=O)[nH]c(=O)n4Cc4ccccc4)n3C)o2)c([N+](=O)[O-])c1` gave NadD block 52*, Myeloid diff 2 inactive, PP1 counter -2, Fh CTSL1 inh 0, PP5 inh 0, core dimer inh 33 and NadD conf 9.
For COc1ccc(C)cc1NC(=O)COC(=O)c1ccc2c(c1)OCCO2 the results were NadD block -1, Myeloid diff 2 inactive, PP1 counter -5 and PP5 inh -1.
For CCOc1cc(Br)cc(C(c2c(C(=O)O)[nH]c3ccccc23)c2c(C(=O)O)[nH]c3ccccc23)c1O the results were NadD block 17, Myeloid diff 2 inactive, PP1 counter 11, Fh CTSL1 inh -6, PP5 inh -1 and core dimer inh 38.
For Cc1ccc(C(=O)/C=C/c2ccc(-c3ccc(C)cc3)o2)cc1 the results were NadD block 34*, Myeloid diff 2 inactive, PP1 counter 1, Fh CTSL1 inh 28*, PP5 inh 2, core dimer inh 32 and NadD conf 4.
Screening C=CCN1C(=O)c2ccc(C(=O)N(CC(C)C)c3c(N)n(CCCC)c(=O)[nH]c3=O)cc2C1=O returned NadD block 0, Myeloid diff 2 inactive, PP1 counter 4, Fh CTSL1 inh 2, PP5 inh -1 and core dimer inh 0.
COc1cc(/C=C/C(=O)CC(=O)/C=C/c2ccc(O)c(OC)c2)ccc1O was read as NadD block 56*, Myeloid diff 2 inactive, PP1 counter -1, Fh CTSL1 inh 0, PP5 inh 1, core dimer inh 36 and NadD conf 52*.
`COc1ccc(Cl)cc1N(CC(=O)N/N=C/c1ccc(OC(C)C)cc1)S(=O)(=O)c1ccc(C)c([N+](=O)[O-])c1` gave NadD block 31*, Myeloid diff 2 inactive, PP1 counter 4, Fh CTSL1 inh 11, PP5 inh -9, core dimer inh 29 and NadD conf 15.
For CCN(C[C@H]1N[C@@](Cc2ccccc2)(C(=O)OC)[C@H]2C(=O)N(Cc3ccccc3)C(=O)[C@@H]12)S(=O)(=O)c1ccc(C(C)(C)C)cc1 the results were NadD block 22 and Myeloid diff 2 inactive.
Cc1cc(NS(=O)(=O)c2ccc(NC(=O)/C=C/c3ccccc3Cl)cc2)no1 was read as NadD block 0, Myeloid diff 2 inactive, PP1 counter 4, Fh CTSL1 inh 3, PP5 inh 4 and core dimer inh 10.
Screening Cc1ccc(-c2nc3ccccc3[nH]2)cc1NC(=O)c1sc2cc(Cl)ccc2c1Cl returned NadD block 29*, Myeloid diff 2 inactive, PP1 counter 3, Fh CTSL1 inh 1, PP5 inh -1, core dimer inh 19 and NadD conf 12.
COc1cc(C2C(C#N)=C(N)N(Nc3ccccc3)C3=C2C(=O)CC(C)(C)C3)ccc1OCc1cccc(F)c1 (stereo not drawn) was read as NadD block 31*, Myeloid diff 2 inactive, PP1 counter 6, Fh CTSL1 inh 3, PP5 inh 4, core dimer inh 35 and NadD conf 13.

Compound activity (PubChem)
